# Source: ChEMBL document CHEMBL1153955, “Indolylarylsulfones bearing natural and unnatural amino acids. Discovery of potent inhibitors of HIV-1 non-nucleoside wild type and resistant mutant strains reverse transcriptase and coxsackie B4 virus” (J Med Chem, 2009)
# Experiments:
# [1] = test system: Respiratory syncytial virus; assay: Antiviral activity against RSV Long in human HeLa cells assessed as protection against virus-induced cytopathicity; assay type: functional, organism-based
# Summary of the method: (§1)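 Confluent cell monolayers inoculated with 100 CCID₅₀ virus. After 1-2 h adsorption, residual virus removed and cultures incubated with varying compound concentrations. Cytopathicity scored once it reached completion in untreated infected controls. EC₅₀ = dose reducing virus-induced cytopathogenicity by 50%.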
# [2] = test system: Vesicular stomatitis virus; assay: Antiviral activity against VSV in human HeLa cells assessed as protection against virus-induced cytopathicity; assay type: functional, organism-based
# [3] = test system: Human immunodeficiency virus 1; assay: Antiviral activity against HIV1 3B in human CEM cells assessed as protection against virus-induced cytopathicity after 4 days; assay type: functional, organism-based; conditions: Human immunodeficiency virus 1, 3B, CCRF-CEM, 96 h
# Summary of the method: (§2)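 CEM cells (~3 × 10⁵ cells/mL) infected with ~100 CCID₅₀ per mL of HIV-1 (IIIB) or HIV-2 (ROD), then seeded into wells containing compound dilutions. After 4 days at 37 °C, syncytium (giant cell) formation was examined microscopically. EC₅₀ = concentration protecting CEM cells from HIV cytopathicity by 50%.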
# [4] = test system: Human immunodeficiency virus 2; assay: Antiviral activity against HIV2 ROD in human CEM cells assessed as protection against virus-induced cytopathicity after 4 days; assay type: functional, organism-based; conditions: Human immunodeficiency virus 2, ROD, CCRF-CEM, 96 h; summary of the method: as §2
# [5] = test system: L1210; assay: Antiproliferative activity against mouse L1210 cells after 2 days; assay type: cell-based; conditions: L1210, 48 h
# Summary of the method: (§3)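 Cells seeded at 5 × 10⁴ to 7.5 × 10⁴ cells/200 µL with or without serial compound dilutions; incubated at 37 °C for 2 days (L1210) or 3 days (Molt4/C8, CEM). Cell numbers counted with a Coulter counter. CC₅₀ = concentration reducing proliferation by 50% versus untreated controls, read from plots of cell number (% of control) against concentration. Means of at least two independent experiments.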
# [6] = Antiproliferative activity against human Molt4/C8 cells after 3 days; assay type: cell-based; conditions: MOLT-4, 72 h; summary of the method: as §3
# [7] = test system: CCRF-CEM; assay: Antiproliferative activity against human CEM cells after 3 days; assay type: cell-based; conditions: 72 h; summary of the method: as §3
# [8] = target: Human immunodeficiency virus type 1 reverse transcriptase (Human immunodeficiency virus 1, UniProt Q72547); assay: Inhibition of HIV1 reverse transcriptase p66/p51; conditions: read-out: IC50
# [9] = target: Human immunodeficiency virus type 1 reverse transcriptase (Human immunodeficiency virus 1, UniProt Q72547, K103N); assay: Inhibition of HIV1 reverse transcriptase p66/p51 K103N mutant; conditions: read-out: IC50
# Summary of the method: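 Substrate was 0.5 µg poly(rA)/oligo(dT) 10:1 (0.3 µM 3′-OH ends) with 10 µM [³H]dTTP, at 37 °C. Acid-precipitable radioactivity was counted on GF/C filters after TCA washes.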
# [10] = Cytotoxicity against human HeLa cells assessed as drug level causing microscopically detectable alteration of normal cell morphology after 3 days; assay type: cell-based
# Summary of the method: (§4)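 Serial compound dilutions added to confluent HeLa or Vero monolayers. MCC = minimum concentration causing microscopically detectable alteration of cell morphology after 3 days of incubation.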
# [11] = Cytotoxicity against african green monkey Vero cells assessed as drug level causing microscopically detectable alteration of normal cell morphology after 3 days; assay type: cell-based; conditions: chlorocebus sabaeus; summary of the method: as §4
# [12] = test system: Coxsackievirus B4; assay: Antiviral activity against Coxsackievirus B4 in human HeLa cells assessed as protection against virus-induced cytopathicity; assay type: functional, organism-based; conditions: Enterovirus B; summary of the method: as §1
# [13] = test system: Coxsackievirus B4; assay: Antiviral activity against Coxsackievirus B4 in african green monkey Vero cells assessed as protection against virus-induced cytopathicity; assay type: functional, organism-based; conditions: Enterovirus B; summary of the method: as §1
# [14] = test system: Human respirovirus 3; assay: Antiviral activity against Parainfluenza virus type 3 in african green monkey Vero cells assessed as protection against virus-induced cytopathicity; assay type: functional, organism-based; conditions: Human respirovirus 3, Vero; summary of the method: as §1
# [15] = test system: Mammalian orthoreovirus 1; assay: Antiviral activity against Reovirus 1 in african green monkey Vero cells assessed as protection against virus-induced cytopathicity; assay type: functional, organism-based; conditions: Mammalian orthoreovirus 1, Vero; summary of the method: as §1
# [16] = test system: Sindbis virus; assay: Antiviral activity against Sindbis virus in african green monkey Vero cells assessed as protection against virus-induced cytopathicity; assay type: functional, organism-based; summary of the method: as §1
# [17] = test system: Punta Toro virus; assay: Antiviral activity against Punta Toro virus in african green monkey Vero cells assessed as protection against virus-induced cytopathicity; assay type: functional, organism-based; summary of the method: as §1
# [18] = Cytotoxicity against human HEL cells assessed as drug level causing microscopically detectable alteration of normal cell morphology after 3 days; assay type: cell-based
# [19] = test system: Human alphaherpesvirus 1; assay: Antiviral activity against HSV1 KOS in human HEL cells assessed as protection against virus-induced cytopathicity; assay type: functional, organism-based; conditions: Human alphaherpesvirus 1, KOS
# [20] = test system: Human alphaherpesvirus 2; assay: Antiviral activity against HSV2 G in human HEL cells assessed as protection against virus-induced cytopathicity; assay type: functional, organism-based; conditions: Human alphaherpesvirus 2, strain G; summary of the method: as §1
# [21] = test system: Vaccinia virus; assay: Antiviral activity against Vaccinia virus Lederle in human HEL cells assessed as protection against virus-induced cytopathicity; assay type: functional, organism-based; conditions: Orthopoxvirus vaccinia
# [22] = test system: Vesicular stomatitis virus; assay: Antiviral activity against VSV in human HEL cells assessed as protection against virus-induced cytopathicity; assay type: functional, organism-based
# [23] = test system: Human alphaherpesvirus 1; assay: Antiviral activity against thymidine kinase deficient and acyclovir resistant HSV1 KOS in human HEL cells assessed as protection against virus-induced cytopathicity; assay type: functional, organism-based; conditions: Human alphaherpesvirus 1, KOS
# [24] = Cytotoxicity against MDCK cells assessed as drug level causing microscopically detectable alteration of normal cell morphology; assay type: cell-based, Canis lupus familiaris; conditions: dog
# [25] = Cytotoxicity against MDCK cells by MTS assay; assay type: cell-based, Canis lupus familiaris; conditions: dog
# [26] = test system: Influenza A virus; assay: Antiviral activity against influenza H1N1 virus in MDCK cells assessed as reduction of virus-induced cytopathicity by visual cytopathic effect scoring method; assay type: functional, organism-based
# [27] = test system: Influenza A virus; assay: Antiviral activity against influenza H1N1 virus in MDCK cells assessed as reduction of virus-induced cytopathicity by MTS method; assay type: functional, organism-based
# [28] = test system: Influenza A virus H3N2; assay: Antiviral activity against influenza H3N2 virus in MDCK cells assessed as reduction of virus-induced cytopathicity by visual cytopathic effect scoring method; assay type: functional, organism-based
# [29] = test system: Influenza A virus H3N2; assay: Antiviral activity against influenza H3N2 virus in MDCK cells assessed as reduction of virus-induced cytopathicity by MTS method; assay type: functional, organism-based
# [30] = test system: Influenza B virus; assay: Antiviral activity against influenza B virus in MDCK cells assessed as reduction of virus-induced cytopathicity by visual cytopathic effect scoring method; assay type: functional, organism-based
# [31] = test system: Influenza B virus; assay: Antiviral activity against influenza B virus in MDCK cells assessed as reduction of virus-induced cytopathicity by MTS method; assay type: functional, organism-based
# [32] = Cytotoxicity against feline CRFK cells by MTS assay; assay type: cell-based, Felis catus; conditions: cat
# [33] = test system: Feline coronavirus; assay: Antiviral activity against Feline coronavirus in feline […] cells assessed as inhibition of virus-induced cytopathicity; assay type: functional, organism-based; conditions: Alphacoronavirus 1
# [34] = test system: Felid alphaherpesvirus 1; assay: Antiviral activity against Feline herpesvirus in feline […] cells assessed as inhibition of virus-induced cytopathicity; assay type: functional, organism-based
structure (smiles),measurement,setting,value
Cc1cc(C)cc(S(=O)(=O)c2c(C(=O)NNC(C)C)[nH]c3ccc(Cl)cc23)c1,EC50,[1],> 100 µM
same,EC50,[2],> 100 µM
same,EC50,[3],0.0064 µM
same,EC50,[4],> 50 µM
same,IC50,[5],> 500 µM
same,IC50,[6],432 µM
same,IC50,[7],≥ 500 µM
same,IC50,[8],0.01 µM
same,IC50,[9],0.8 µM
same,MCC at 72 h,[10],> 100 µM
same,MCC at 72 h,[11],> 100 µM
same,EC50,[12],> 100 µM
same,EC50,[13],> 100 µM
same,EC50,[14],> 100 µM
same,EC50,[15],> 100 µM
same,EC50,[16],> 100 µM
same,EC50,[17],> 100 µM
same,MCC at 72 h,[18],> 100 µM
same,EC50,[19],> 100 µM
same,EC50,[20],> 100 µM
same,EC50,[21],> 100 µM
same,EC50,[22],> 100 µM
same,EC50,[23],> 100 µM
same,MCC,[24],100 µM
same,CC50,[25],> 100 µM
same,EC50,[26],> 20 µM
same,EC50,"[27]; Influenza A virus, H1N1, MDCK",> 20 µM
same,EC50,[28],> 20 µM
same,EC50,[29],> 20 µM
same,EC50,[30],> 20 µM
same,EC50,[31],> 20 µM
same,CC50,[32],> 100 µM
same,EC50,[33],> 100 µM
same,EC50,[34],> 100 µM
Cc1cc(C)cc(S(=O)(=O)c2c(C(=O)N[C@H](C)C(N)=O)[nH]c3ccc(Cl)cc23)c1,IC50,[8],0.017 µM
same,IC50,[9],0.253 µM
Cc1cc(C)cc(S(=O)(=O)c2c(C(=O)N[C@H](C)C(N)=O)[nH]c3ccc(Br)cc23)c1,IC50,[8],0.016 µM
same,IC50,[9],0.324 µM
Cc1cc(C)cc(S(=O)(=O)c2c(C(=O)N[C@H](C)CC(N)=O)[nH]c3ccc(Cl)cc23)c1,IC50,[8],0.147 µM
same,IC50,[9],1.42 µM
Cc1cc(C)cc(S(=O)(=O)c2c(C(=O)N[C@@H](C)C(N)=O)[nH]c3ccc(Br)cc23)c1,IC50,[8],0.013 µM
same,IC50,[9],1.5 µM
Cc1cc(C)cc(S(=O)(=O)c2c(C(=O)N[C@@H](C)C(N)=O)[nH]c3ccc(Cl)cc23)c1,IC50,[8],0.026 µM
same,IC50,[9],1.01 µM
Cc1cc(C)cc(S(=O)(=O)c2c(C(=O)N[C@@H](C)CC(N)=O)[nH]c3ccc(Cl)cc23)c1,IC50,[8],0.315 µM
same,IC50,[9],1.34 µM
Nc1ncnc2c1ncn2C[C@H](O)CO [(S)-DHPA],EC50,[1],> 250 µM
same,EC50,[2],> 250 µM
same,MCC at 72 h,[10],> 250 µM
same,MCC at 72 h,[11],> 250 µM
same,EC50,[12],> 250 µM
same,EC50,[13],> 250 µM
same,EC50,[14],> 250 µM
same,EC50,[15],> 250 µM
same,EC50,[16],> 250 µM
same,EC50,[17],> 250 µM
NC12CC3CC(CC(C3)C1)C2 [AMANTADINE],MCC,[24],> 100 µM
same,CC50,[25],> 100 µM
same,EC50,[26],> 100 µM
same,EC50,"[27]; Influenza A virus, H1N1, MDCK",> 100 µM
same,EC50,[28],100 µM
same,EC50,[29],75.3 µM
same,EC50,[30],> 100 µM
same,EC50,[31],> 100 µM
O=c1[nH]c(=O)n([C@H]2C[C@H](O)[C@@H](CO)O2)cc1/C=C/Br [BRIVUDINE],MCC at 72 h,[18],> 250 µM
same,EC50,[19],0.02 µM
same,EC50,[20],29 µM
same,EC50,[21],4 µM
same,EC50,[22],> 250 µM
Nc1ccn(C[C@@H](CO)OCP(=O)(O)O)c(=O)n1 [CIDOFOVIR],MCC at 72 h,[18],> 250 µM
same,EC50,[19],2 µM
same,EC50,[20],1 µM
same,EC50,[21],20 µM
same,EC50,[22],> 250 µM
same,EC50,[23],1 µM
Nc1nc2c(ncn2COC(CO)CO)c(=O)[nH]1 [GANCICLOVIR],MCC at 72 h,[18],> 100 µM
same,EC50,[20],0.2 µM
same,EC50,[21],> 100 µM
same,EC50,[22],> 100 µM
same,CC50,[32],> 100 µM
same,EC50,[33],> 100 µM
same,EC50,[34],1.2 µM
NC(=O)c1ncn([C@@H]2O[C@H](CO)[C@@H](O)[C@H]2O)n1 [RIBAVIRIN],EC50,[1],10 µM
same,MCC at 72 h,[10],> 250 µM
same,MCC at 72 h,[11],> 250 µM
same,EC50,[12],50 µM
same,EC50,[13],≥ 250 µM
same,EC50,[14],> 50 µM
same,EC50,[16],250 µM
same,EC50,[17],50 µM
same,MCC at 72 h,[18],> 250 µM
same,EC50,[19],> 250 µM
same,EC50,[20],250 µM
same,EC50,[21],112 µM
same,EC50,[22],125 µM
same,EC50,[23],> 250 µM
same,MCC,[24],> 100 µM
same,CC50,[25],> 100 µM
same,EC50,[26],900 µM
same,EC50,[27]; mdck,8400 µM
same,EC50,[29],8.1 µM
same,EC50,[30],4 µM
same,EC50,[31],4.8 µM
CC(N)C12CC3CC(CC(C3)C1)C2 (stereo unspecified) [RIMANTADINE],MCC,[24],> 100 µM
same,CC50,[25],> 100 µM
same,EC50,[26],45 µM
same,EC50,"[27]; Influenza A virus, H1N1, MDCK",33.2 µM
same,EC50,[28],> 100 µM
same,EC50,[29],> 100 µM
same,EC50,[30],> 100 µM
same,EC50,[31],> 100 µM
